Assay outcomes as filed in PubChem.
IMP-1 inh = blocks Pseudomonas aeruginosa IMP-1 metallo-beta-lactamase. purified IMP-1, nitrocefin hydrolysis, epi-absorbance fluorescence. inhibition, % at 5.6 µM. hit rate 0.45% among 290,000;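 active means inhibition above the mean plus 3 SD of all compounds in the same screening run, cut at about 4.5% in these data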
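System: purified IMP-1; amount: IMP-1 0.2 nM before substrate addition; compound: single dose, 5.6 µM; times: 25 °C, 15 min preincubation, 25 min reaction; signal: Epi-absorbance via hydrolysed-nitrocefin quenching of white-plate fluorescence, 480/530 nm, EDTA stop; benchmarks: DMSO with and without IMP-1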
p-CIP stab down = compounds decreasing mouse p/CIP protein stability. Q05BA5. F442A p/CIP-EGFP cells, EGFP fluorescence, 16 h. decrease of EGFP signal, % at 10 µM. hit rate 0.01% among 290,000. AID 1984;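 active means EGFP signal decrease of at least 30% at 10 µM or well 3 SD below plate mean, unless failing retest; inactive means the rest, including hits failing retest or dose response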
VIM-2 inh = inhibitors of Pseudomonas aeruginosa VIM-2 metallo-beta-lactamase; purified VIM-2, nitrocefin hydrolysis, epi-absorbance fluorescence; inhibition, % at 5.6 µM; hit rate 0.89% among 290,000; AID 1527;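 active means inhibition above the mean of all tested compounds plus 3 SD, cutoff set per screening run, cut at about 7.5% in these data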;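 further: red hydrolysis product quenches plate fluorescence so inhibitors raise well fluorescence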
CTSL1 counter = counter-screen for PFM18AAP inhibitors: inhibitors of F. hepatica cathepsin L1 | recombinant F. hepatica cathepsin L1, Z-Leu-Arg-MCA fluorescence | AID 1906 | inhibition, % at 5.96 µM | hit rate 0.49% among 300,000;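 active means inhibition above the mean of all tested compounds plus 3 SD, set per screening campaign, cut at about 17% in these data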
T cell HTS = T cell immune modulation candidate. hit rate 0.068% among 330,000. AID 2052. response (vesicle binding), % at 7 µM. 2C CD8+ T cell-vesicle binding, flow cytometry; hits give low values;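 active means response, share of CD8 T cells binding vesicles, and their 90th percentile fluorescence all below set limits, cut at about 80% in these data, passing the limit was not always enough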;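 further: values below 100% mean blocked vesicle binding to the CD8+ T cells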
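Test system: purified 2C TCR transgenic mouse naive CD8+ T cells. Probe or stimulus: QL9-peptide-loaded Drosophila micro-vesicles bearing Ld, ICAM-1 and B7-1. Incubation: binding step 1.5 h, 37 °C, antibody labelling 20 min, ice. Measured by: flow cytometry of vesicle-bound cells.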
UBC9 SUMO inh = inhibitors of human SUMOylation (UBC9); P63279; HTRF SUMOylation assay, SAE1/SAE2 + UBC9, in vitro; inhibition, % at 35 µM; hit rate 0.36% among 290,000; AID 2006; in the data active means inhibition above about 50%, passing the limit was not always enough
Target sequence (P63279 whole entry, looked up): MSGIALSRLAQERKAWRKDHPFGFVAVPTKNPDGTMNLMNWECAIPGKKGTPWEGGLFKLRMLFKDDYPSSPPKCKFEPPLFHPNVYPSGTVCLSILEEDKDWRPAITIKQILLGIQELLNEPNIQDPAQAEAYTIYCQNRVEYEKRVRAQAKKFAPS
Large screens that a line does not name were inactive. An excerpt weighted towards active compounds, which were near 1.9% of everything screened.

COc1ccc2c(CC(=O)N[C@@H](Cc3ccccc3)C(=O)O)cc(=O)oc2c1C	none (no result: CTSL1 counter)
O=C(CN1C(=O)C2C3C=CC(C3)C2C1=O)Nc1ccc(F)cc1 (stereo not given)	none
COc1ccc(Nc2cc(C)nc3nc(C)nn23)c(OC)c1	VIM-2 inh 12.2
CC(C)N=C(NC#N)SCC(=O)NC(C)(C)C	none
Cc1cccc(C)c1NC(=O)C1CCCN1S(=O)(=O)c1ccc(-c2ccc(=O)[nH]n2)s1 (stereo not given)	CTSL1 counter 28.1
O=C(O)c1cc(C(=O)O)cc(-c2ccc(/C=c3/sc4nc5ccccc5n4c3=O)o2)c1	none (no result: CTSL1 counter, T cell HTS)
CCC1(c2ccccc2)NC(=O)N(CC(=O)Nc2cc(S(=O)(=O)N3CCCCCC3)ccc2OC)C1=O (stereo not given)	none (no result: IMP-1 inh, p-CIP stab down, VIM-2 inh, UBC9 SUMO inh)
COc1cccc(-c2noc(C(C)n3nc(C)c([N+](=O)[O-])c3C)n2)c1 (stereo not given)	CTSL1 counter 18.3
COC(=O)C1CCCN1S(=O)(=O)c1ccc([N+](=O)[O-])cc1 (stereo not given)	CTSL1 counter 53
O=C(O)c1cc(Cl)ccc1-c1ccc(/C=C/c2cc(C(F)(F)F)[nH]c(=O)n2)o1	none
O=C(COc1cc2oc(=O)c3c(c2cc1Cl)CCCC3)NCc1cccnc1	none
O=C(c1ccco1)N1CCN(C2=NS(=O)(=O)c3ccccc32)CC1	none
Cc1nc(SCC(=O)NCc2ccc3c(c2)OCO3)c(C#N)c2c1CCCC2	CTSL1 counter 20.8
O=C(NC1CC1)c1ccc(Cl)c(S(=O)(=O)N2CCOCC2)c1	none
COc1ccc(/C=N/Nc2ccc([N+](=O)[O-])cc2)cc1Cn1cc([N+](=O)[O-])cn1	IMP-1 inh 4.6
O=C(NC1CCCCC1)C1CCN(S(=O)(=O)c2cccs2)CC1	IMP-1 inh 4.8
Cc1ccc(S(=O)(=O)Nc2ccccc2C=Nc2cccc(C)c2C)cc1	T cell HTS 0.0
O=C(NCCc1ccccc1)C(=O)NCC1OCCN1S(=O)(=O)c1ccc2c(c1)OCCO2 (stereo not given)	none
CCOc1cc(/C=C/C(=O)NCCc2ccc(S(N)(=O)=O)cc2)ccc1OCC(C)C	CTSL1 counter 19
O=C(NCCc1nc2ccc(Cl)cc2[nH]1)C1CCC(=O)N(Cc2cccc(F)c2)C1 (stereo not given)	T cell HTS 67
Cc1ccc(-c2nn3c(C)nnc3c3ccccc23)cc1S(=O)(=O)NC(C)c1ccccc1 (stereo not given)	none
O=C(CN1C(=O)/C(=C2\SC(=S)N(CCS(=O)(=O)O)C2=O)c2ccccc21)Nc1cccc(Br)c1	IMP-1 inh 12.7, UBC9 SUMO inh 56.5
O=C(O)C1=CC[C@@H](c2ccc(Cl)cc2)N(S(=O)(=O)c2ccc(Cl)cc2)[C@H]1c1ccc(Br)cc1	none (no result: IMP-1 inh, p-CIP stab down, VIM-2 inh, CTSL1 counter, UBC9 SUMO inh)
O=C(CN1C(=O)/C(=C/c2ccco2)SC1=S)Nc1ccc(C(=O)O)c(O)c1	IMP-1 inh 7.2, UBC9 SUMO inh 71.8
CCc1ccccc1NC(=O)C1CCCN1S(=O)(=O)c1ccc(-c2ccc(=O)[nH]n2)s1 (stereo not given)	none
C(=Nc1cccc2c(N=Cc3ccco3)cccc12)c1ccco1	IMP-1 inh 16, UBC9 SUMO inh inconclusive
CC(C)C(NS(=O)(=O)c1ccc2c(c1)oc(=O)n2C)C(=O)N1CCN(Cc2ccccc2)CC1 (stereo not given)	CTSL1 counter 47.0
O=[N+]([O-])c1c(NCCCO)cc(SCc2ccco2)c2nonc12	UBC9 SUMO inh 89.6
CCSc1nc(N)c(C#N)c(-c2ccco2)c1C#N	IMP-1 inh 4.5
O=C1C=C(c2ccccc2)CC(c2cccs2)C1n1cnc([N+](=O)[O-])c1 (stereo not given)	none
CC(Oc1ccc(Cl)cc1)C(=O)NCC1CCCO1 (stereo not given)	none
COc1ccc(S(=O)(=O)N2CCCC(C(=O)NCC3CCCO3)C2)cc1C (stereo not given)	none
CN(C)c1ccc(C(=O)N=c2sccn2C)cc1[N+](=O)[O-]	none
CC(Oc1ccccc1Cl)C(=O)Nc1ccc(S(=O)(=O)N2CCCC2)cc1 (stereo not given)	none (no result: IMP-1 inh, p-CIP stab down, VIM-2 inh, UBC9 SUMO inh)
CCCCc1c(O)nc(SCC(=O)c2ccccc2)[nH]c1=O	IMP-1 inh 11.8
Cn1nc(-c2ccc(OCC(=O)NCC3CCCO3)cc2)c2ccccc2c1=O (stereo not given)	VIM-2 inh 11.4
CCCNC(=O)Cn1c(=O)/c(=C\c2ccc(-c3ccc([N+](=O)[O-])cc3)o2)s/c1=C\C(=O)C(C)(C)C	none
O=C(NCC1CCCO1)C1CCCN(S(=O)(=O)c2cccc(C(F)(F)F)c2)C1 (stereo not given)	IMP-1 inh 4.6
O=c1cc(N2CCCCCC2)[nH]c(=O)n1-c1ccccc1Cl	none
Cc1ccc[n+](CC(=O)Nc2cccc([N+](=O)[O-])c2)c1	none
COC(=O)c1ccc(CSc2ccc3nnc(-c4ccc(F)cc4)n3n2)o1	none
COc1ccc(N2CCN(C(=O)c3cc4c(C)nc5ccccc5c4o3)CC2)cc1	none
O=C(Nc1ccccc1Cl)Oc1ccc(Cl)cc1Cl	T cell HTS 27.2
COc1ccc(/C=N/NC(=O)c2nn(-c3ccc(Cl)cc3)c(=O)c3c(N)scc23)cc1	none
COc1ccc(OC)c(C(=O)NC(CC(N)=O)c2ccc(N3CCCCCC3)c([N+](=O)[O-])c2)c1 (stereo not given)	none
CC1=CC(=O)[C@H]2C(C)(C)CCC[C@]2(C)[C@@]1(O)CO	CTSL1 counter 49.3
COC(=O)c1ccc(OC)c(Cn2c(=O)n(C)c(=O)c3ccccc32)c1	none
Cc1c(NC(=O)C2CC(c3cccc(Br)c3)=NO2)c(=O)n(-c2ccccc2)n1C (stereo not given)	CTSL1 counter 17
Cc1[nH][nH]c(=O)c1C(c1ccc(Br)cc1)c1c(C)[nH][nH]c1=O	none
COc1ccc(Cl)cc1Nc1nc(-c2sc(NC(=O)CC(C)C)nc2C)cs1	IMP-1 inh 6.8
CCOC(=O)c1ccccc1Nc1cc(C)nc2nc(C)nn12	VIM-2 inh 9.5
Cc1ccc(NC2=C(N3CCOCC3)C(=O)c3ccccc3C2=O)cc1	CTSL1 counter 17.0
Cc1sc2ncnc(NCC(c3ccccc3)N(C)C)c2c1C (stereo not given)	VIM-2 inh 8.7
O=c1oc2c3c4c(cc2s1)CCCN4CCC3	UBC9 SUMO inh 77.6
CC(C(=O)N(C)C1CCS(=O)(=O)C1)N1C(=O)/C(=C/c2ccco2)SC1=S (stereo not given)	none
CN(C)CCCNC(=O)CC(c1ccc(F)cc1)c1ccco1 (stereo not given)	none
Nc1ccc2c(c1)C(=O)C(=O)c1ccccc1-2	CTSL1 counter 112, UBC9 SUMO inh inconclusive (no result: p-CIP stab down)
COc1ccc(/C=N/n2cnc3c([nH]c4ccccc43)c2=O)cc1COc1ccccn1	CTSL1 counter 26
CCC(=O)c1c(NC(CC)CO)cc(C)oc1=O (stereo not given)	none
CN(C)S(=O)(=O)c1ccc(S(=O)(=O)N(Cc2ccco2)Cc2ccccc2Cl)cc1	CTSL1 counter 36
CC(C)C(C)NC(=O)COC(=O)C1CCN(S(=O)(=O)c2ccc3c(c2)OCCO3)CC1 (stereo not given)	none (no result: IMP-1 inh, p-CIP stab down, VIM-2 inh, UBC9 SUMO inh)
CCCc1[nH][nH]c(=O)c1C(c1ccc(Br)cc1)C(C#N)C#N (stereo not given)	VIM-2 inh 8.8
COc1ccc(CCNC(=O)c2cc3c(=O)n(C)c4ccccc4c3n2C)cc1OC	none
O=C(Nc1cccc(-c2ccc3nncn3n2)c1)C(F)(F)F	VIM-2 inh 8.0
O=S(=O)(c1ccc(F)c(F)c1)N1CCC2(CC1)OCCO2	none
COc1ccc(N=Cc2c(O)[nH]c3ccccc23)cc1	none
O=C1C(Cl)=C(N2CCCCC2)C(=O)C(Cl)=C1c1cnc(N2CCCCC2)s1	UBC9 SUMO inh 59 (no result: CTSL1 counter, T cell HTS)
Cn1c(SCc2cccc(F)c2)nnc1-c1cnccn1	CTSL1 counter 54.2
Oc1ccccc1-c1nc(NCc2ccco2)c2ccccc2n1	none
Cc1cccc(-n2ncc3c(N4CCCC4)ncnc32)c1	T cell HTS 0.0
O=C1c2ccccc2C(=O)N1/N=C/c1ccc(O)c(O)c1O	UBC9 SUMO inh 72 (no result: CTSL1 counter, T cell HTS)
